Screening data: PubChem, several laboratories
p-CIP stab down: compounds decreasing mouse p/CIP protein stability; Q05BA5; F442A p/CIP-EGFP cells, EGFP fluorescence, 16 h; decrease of EGFP signal, % at 10 µM; 290,000 compounds, 0.01% hits;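 active = EGFP signal decrease of at least 30% at 10 µM or well 3 SD below plate mean, unless failing retest; inactive = the rest, including hits failing retest or dose response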
GASC-1 inh: human JMJD2C demethylase inhibition | Q9H3R0 | GST-JMJD2C(1-420) H3K9me3 demethylation, DELFIA europium | 330,000 compounds, 0.069% hits | inhibition, % at 2.35 µM;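 active = more than half of a compound's replicate wells show inhibition beyond 50%, single wells judged on their own value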;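 also: signal counts dimethyl H3K9 product captured on neutravidin plate; 0% = median of DMSO wells and 100% = 0.3 times that DMSO median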
Target sequence (Q9H3R0 1-420 limits assumed): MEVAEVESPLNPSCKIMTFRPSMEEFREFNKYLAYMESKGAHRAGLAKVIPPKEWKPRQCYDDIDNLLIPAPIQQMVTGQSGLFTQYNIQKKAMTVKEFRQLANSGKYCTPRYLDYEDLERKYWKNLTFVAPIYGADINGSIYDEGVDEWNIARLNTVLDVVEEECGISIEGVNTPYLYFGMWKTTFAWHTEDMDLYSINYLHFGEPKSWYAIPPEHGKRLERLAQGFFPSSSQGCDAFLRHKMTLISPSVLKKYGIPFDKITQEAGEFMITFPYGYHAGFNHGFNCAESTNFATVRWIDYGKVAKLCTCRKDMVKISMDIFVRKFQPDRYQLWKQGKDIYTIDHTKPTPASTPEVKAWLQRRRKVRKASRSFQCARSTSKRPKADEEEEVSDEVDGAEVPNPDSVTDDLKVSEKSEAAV
Arr AP2 block: human beta-arrestin and AP2 interaction inhibition; FITC-arrestin peptide / GST-AP2 beads, flow cytometry; AP2 beta2 appendage carries R879A mutation; 340,000 compounds, 0.31% hits; inhibition, % at 10 µM; AID 504490;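 active = inhibition above a set limit, near 3 SD of compounds lacking own fluorescence, cut at about 54% in these data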;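 also: plate controls were DMSO wells for no effect and 5 µM unlabelled arrestin peptide for full effect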
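System: GST-AP2 R879A bound to glutathione beads, E. coli-expressed. Also added: 50 nM FITC-arrestin peptide. Schedule: compound with beads 12 min RT, then probe 1 h RT. Signal: bead flow cytometry, FITC channel. Read-out basis: percent response.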
VLA-4 inh: inhibition in a human VLA-4 binding assay; P13612; inhibition, % (about 7 µM as worked out from the volumes in the protocol); VLA-4 expressing cells, ligand binding flow cytometry; 330,000 compounds, 0.2% hits; in the data active = inhibition above about 50%
VLA-4 mod pick: confirmation of allosteric modulators of human VLA-4 integrin; shares compounds with VLA-4 inh; U937 cells, HUTS-21 LIBS mAb binding, flow cytometry; LDV ligand present at threefold Kd; inhibition, % at 6.7 µM; 1,300 compounds, 2% hits; AID 2813; in the data active = inhibition above about 40%;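 also: 0% = ligand without compound and 100% = no ligand background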
Arr-AP2 CP1: human beta-arrestin and AP2 interaction inhibition, cherry pick; 1,300 compounds, 2% hits; shares compounds with Arr AP2 block; AID 504908; inhibition, % at 10 µM; GST-AP2 beads, FITC arrestin peptide binding, flow cytometry; GST-fused beta2-adaptin appendage, R879A mutant;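 active = inhibition above a set limit, roughly 3 SD of non-fluorescent compound noise, cut at about 38% in these data; inactive = inhibition at or below that limit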;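 also: loss of bead fluorescence from 50 nM FITC arrestin peptide bound to appendage; 0% = negative control wells and 100% = excess unlabelled arrestin peptide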
GST-FITC bead: counter-screen for beta-arrestin AP2 inhibitors: GST-GSH bead binding; shares compounds with Arr AP2 block; inhibition, % at 10 µM; AID 588338; 1,300 compounds, 2% hits; GST-fluorescein binding to GSH beads, fluorescence;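 active = inhibition above 50%, about 3 SD of the inhibition seen with non-fluorescent compounds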;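 also: fluorescein maleimide labelled GST captured on 4 micron glutathione beads; higher means more loss of bead fluorescence from quenching or blocked binding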
Active calls of the source: *; x = not tested or not shown. Only some compounds are listed: those with a hit (about 0.57% of all), similar ones and a draw of the others.

SMILES	p-CIP stab down	GASC-1 inh	Arr AP2 block	VLA-4 inh	VLA-4 mod pick	others
CCN(CC)c1ccc(N=Cc2c(O)n(-c3ccccc3)c(=O)[nH]c2=O)cc1	-18	-26	42	-23	x
COc1cccc(O)c1CN1CCCC(C(=O)c2ccccc2SC)C1 (stereo not given)	19	10	8	51*	-4
O=C1CC(c2cccnc2)=NN1c1ccc(Cl)cc1Cl	-17	-7	61*	6	x	Arr-AP2 CP1=-8;GST-FITC bead=8
O=C1CN(O)C(c2ccccc2)=c2cc(Cl)ccc2=N1	-8	-1	-8	101*	-12
O=[N+]([O-])c1c(Cl)c(Cl)c(Cl)c(Cl)c1Cl	x	x	-10	x	x
O=C1NC(=O)N(CCC2=CCCCC2)C(=O)/C1=C\c1cccs1	5	21	55*	3	x	Arr-AP2 CP1=9;GST-FITC bead=1
c1ccc2c(c1)Nc1ccccc1S2	1	2	4	55*	13
O=C1NC(=O)N(Cc2ccccc2)C(=O)/C1=C/C=C/c1ccco1	-22	58*	15	18	x
CCCCCCCSc1cc(OC)c(CCNC)cc1OC	0	-11	6	61*	0
O=C(O)COc1ccc(Cl)cc1Cl	x	4	-1	-2	x
CN1C2CCC1CC(OC(=O)c1cccc(O)c1)C2 (stereo not given)	x	x	-6	x	x
CCCCCCn1c(O)c(/C=N/N2CCCCCC2)c(=O)[nH]c1=O	-4	6	11	3	x
CN=C1CN(O)C(c2ccccc2)=c2cc(Cl)ccc2=N1	x	1	23	14	x
O=c1[nH]c(=S)n(Cc2ccc(F)cc2)c(O)c1/C=N/N1CCCCC1	-8	6	9	56*	-7
CCN1C(=O)CC(c2cccnc2)=Nc2ccccc21	-9	-7	-31	5	x
Cc1ccc(CN2CCCN(Cc3ccc(C)cc3)S2(=O)=O)cc1	0	0	-18	4	x
CCOC(=O)c1c(NC(=O)C(c2ccccc2)c2ccccc2)sc2c1C1CCN2CC1	-5	19	-2	-4	-3
Cc1[nH]c2ccc(OC(F)(F)F)cc2c1CCNCc1cccc([N+](=O)[O-])c1	0	39	-5	39	x
CN1C2CCC1C(C(=O)O)C(OC(=O)c1ccccc1)C2 (stereo not given)	x	x	9	35	3
CCN(CC)c1ccc(N=Cc2c(O)n(Cc3ccccc3)c(=O)[nH]c2=O)cc1	-17	0	-4	-7	-22
CCCCC1(CCO)C(=O)NC(=S)NC1=O	x	x	-7	x	x
C[N+](C)(N)CCOC(=O)C(O)(c1ccccc1)C1CCCCC1 (stereo not given)	x	-3	28	6	x
Cc1cc(Cc2c(O)[nH]c(=S)[nH]c2=O)ccc1OC(C)C	4	-11	31	8	x
O=C(c1ccc(N2CCCCC2)c([N+](=O)[O-])c1)N1CCC2(CC1)OCCO2	0	3	39	-2	x
COC(=O)C1C2CC[C@@H](CC1OC(=O)c1ccccc1)N2 (stereo not given in full)	x	x	21	8	-1
SMILES	p-CIP stab down	GASC-1 inh	Arr AP2 block	VLA-4 inh	VLA-4 mod pick	others
Cc1cc(C)cc(N2C(=O)NC(=O)/C(=C\c3cccn3-c3ccccc3)C2=O)c1	-10	-3	7	44	16
Cc1ccc(S(=O)(=O)NCCC(=O)Nc2ccc(Cl)cc2C(=O)c2ccccc2)cc1	-6	3	-11	10	x
CC(C)OC12Oc3ccccc3C=C1N1CCC2CC1 (stereo not given)	-2	7	3	3	x
O=C(N[C@H]1CP(=O)(Oc2ccccc2)O[C@H](COCc2ccccc2)[C@H]1O)C(Cl)(Cl)Cl (stereo not given in full)	-3	-8	-6	20	x
CN(C)c1ccc(NC(=O)CN2C(=O)CN=C(c3ccccc3)c3ccccc32)cc1	2	-13	6	0	x
Cc1nn(-c2ccccc2)c2c1CC1(C(=O)N(C)C(=O)N(C)C1=O)C1CCCCN21 (stereo not given)	1	9	1	5	x
Cc1cc(Cl)ccc1OCC(=O)O	-3	-14	6	56*	-3
Cc1ccc(S(=O)(=O)N[C@@H](CCCCN)C(=O)CCl)cc1	x	-4	-5	53*	-7
C=C1[C@H]2CC[C@H]3[C@]4(C)C[C@H](O[C@H]5O[C@H](CO)[C@@H](OS(=O)(=O)O)[C@H](OS(=O)(=O)O)[C@H]5OC(=O)CC(C)C)C[C@@H](C(=O)O)[C@H]4CC[C@]3(C2)[C@H]1O	x	x	8	57*	3
Nc1ccc(Br)cc1	x	x	36	x	x
c1ccc2c3c(ccc2c1)OCC1CONC31 (stereo not given)	3	82*	x	11	x
CC1CCC(N2CCN(C(=O)COc3ccccc3)CC2)CC1 (stereo not given)	-6	-9	23	6	x
Nc1cc(Cl)c2nonc2c1[N+](=O)[O-]	-25	-25	-4	50*	32
COc1cc(CN2CC=C(c3ccc(F)cc3)CC2)cc(OC)c1	0	-5	30	-7	x
CN1[C@@H]2CC[C@H]1CC(OC(=O)C1C=Nc3ccccc31)C2 (stereo not given in full)	-2	-14	-5	51*	11
COc1ccc(C(=O)OC2C[C@H]3CC[C@@H](C2)N3O)cc1OC (stereo not given in full)	-2	14	23	-18	1
O=C(O)c1cc[c]([Hg][Cl])cc1	x	5	95*	-7	x
CC(=NCC1CCCO1)c1c(O)n(-c2ccc(C)cc2)c(=O)[nH]c1=O (stereo not given)	5	2	3	23	x
CCOC(=O)C1C(OC(=O)c2ccccc2)CC2CCC1N2C (stereo not given)	x	x	18	x	x
Cc1cccc(CN2CCCN(Cc3ccc(Cl)cc3)S2(=O)=O)c1	1	-2	32	45	-1
CCOc1cccc(CNCCc2c(C)[nH]c3ccc(OC(F)(F)F)cc23)c1O	-6	-10	9	65*	39
Cc1ccc(CC(=O)N2CCN(C)CC2)cc1	-2	-3	55*	4	x	Arr-AP2 CP1=0;GST-FITC bead=-1
Cc1cc(C)cc(OCCOc2cccc(C=C3C(=O)NC(=O)NC3=O)c2)c1	-14	68*	11	18	x
C/C1=C\[C@@H](C)C/C=C/[C@H]2[C@@H]3O[C@]3(C)[C@@H](C)[C@H]3[C@H](Cc4c[nH]c5ccccc45)NC(=O)[C@]32C(=O)/C=C/C(=O)[C@@H]1O	-4	6	-3	70*	37
CCCCNC(=O)c1c(N)n(Cc2ccc3c(c2)OCO3)c2nc3ccccc3nc12	-11	1	17	-99	x
CCCC(C)CC1(CCO)C(=O)NC(=S)NC1=O (stereo not given)	x	x	-3	x	x
COc1ccc(C(=O)O)cc1OC	x	x	-5	x	x
C[C@]12C[C@@H](O)[C@H](O)CC1=CCC1C2CC[C@@]2(C)C1CC[C@@H]2O (stereo not given in full)	x	x	-1	-2	x
Nc1ccc2cc(Br)ccc2c1	4	4	61*	3	x	Arr-AP2 CP1=-2;GST-FITC bead=-2
